# Source: ChEMBL document CHEMBL1121795, “Esters of isoguvacine as potential prodrugs” (J Med Chem, 1981)
# Key:
# [1] = Half-life was measured in 0.5 M KCl at 10 mM concentration; type: ADME; conditions: 0.5 M KCl solution
# Summary of the method: (§1)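 Chemical stability was measured with 0.5 mmol ester in 50 mL 0.5 M KCl plus 0.5 mL pH 7.00 phosphate buffer (10 mM), at pH 7.35 and 37 °C. pH-stat titration with 0.5 N NaOH recorded base consumption against time for the 2 acid equivalents released. Pseudo-first-order half-life, mean of at least two runs.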
# [2] = Half-life was measured in 10% human serum at 1 mM concentration; type: ADME
# Summary of the method: (§2)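 Medium was 45 mL 0.5 M KCl, 0.5 mL phosphate buffer and 5.0 mL human serum (protein 69–78 mg/mL, BSA standard), N2-purged 2 h with pH held at 7.2–7.6 using 0.1 N HCl. Ester (0.05 or 0.5 mmol) was added; a pH-stat held 7.35 with 0.1 or 0.5 N NaOH at 37 °C. Half-life was calculated from base consumed.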
# [3] = Half-life was measured in 10% human serum at 10 mM concentration; type: ADME; summary of the method: as §2
# [4] = Half-life was measured in 10% human serum at 10 mM of ester; type: ADME; summary of the method: as §2
# Mus musculus [5] = species on record: Mus musculus; assay: Compound was tested for anticonvulsant activity by measuring its effect on convulsions induced by electroshock in mice.; type: functional
# Summary of the method: (§3)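 Mice, at least five per group at each time point, received the ester ip; convulsions were induced 0.5, 1, 2, 3, 4, 5, 6, 17 and 24 h later. Value is the minimum effective anticonvulsant dose (mg/kg), with the time between dosing and onset of activity.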
# Mus musculus [6] = species on record: Mus musculus; assay: Compound was tested for anticonvulsant activity by measuring its effect on convulsions induced by bicuculline in mice.; type: functional; summary of the method: as §3
# Mus musculus [7] = species on record: Mus musculus; assay: Compound was tested for anticonvulsant activity by measuring its effect on convulsions induced by isoniazide in mice.; type: functional; summary of the method: as §3
# [8] = Half-life was measured in 0.5 M KCl at 10 mM dose.; type: ADME; conditions: 0.5 M KCl solution; summary of the method: as §1
# [9] = Half-life was measured in 10% human serum at 1 mM dose.; type: ADME; summary of the method: as §2
# [10] = Half-life was measured in 10% human serum at 10 mM dose.; type: ADME; summary of the method: as §2
Structure (SMILES),half-life at 10000 µM [1],half-life at 1000 µM [2],half-life at 10000 µM [3],half-life at 10000 µM [4],Anticonvulsant dose (Mus musculus [5]),Anticonvulsant dose (Mus musculus [6]),Anticonvulsant dose (Mus musculus [7]),half-life at 10000 µM [8],half-life at 1000 µM [9],half-life at 10000 µM [10]
CCC(CC)C(=O)OCOC(=O)C1=CCNCC1.O=C(O)/C=C/C(=O)O,942 min,138 min,474 min,,,,,,,
Br.CCOC(=O)COC(=O)C1=CCNCC1,,,,12.5 days,,,,,,
O=C(O)/C=C/C(=O)O.O=C(OCOC(=O)c1ccccc1)C1=CCNCC1,558 min,4.2 min,24 min,,>80 mg/kg,>80 mg/kg,>160 mg/kg,,,
CCCCC(=O)OCOC(=O)C1=CCNCC1.O=C(O)/C=C/C(=O)O,720 min,1.8 min,16.8 min,,,,,,,
Cl.O=C(O)C1=CCNCC1 [ISOGUVACINE HYDROCHLORIDE],,,,,>80 mg/kg,>80 mg/kg,>160 mg/kg,,,
CC(C)C(=O)OCOC(=O)C1=CCNCC1.O=C(O)/C=C/C(=O)O,648 min,7.8 min,43.8 min,,,,,,,
CCCC(=O)OCOC(=O)C1=CCNCC1.O=C(O)/C=C/C(=O)O,702 min,3.6 min,15 min,,,,,,,
CC(C)CC(=O)OCOC(=O)C1=CCNCC1.O=C(O)/C=C/C(=O)O,798 min,43.2 min,210 min,,,,,,,
CC(C)(C)C(=O)OCOC(=O)C1=CCNCC1.O=C(O)/C=C/C(=O)O,1030 min,276 min,894 min,,10 mg/kg,20 mg/kg,>160 mg/kg,,,
O=C(O)/C=C/C(=O)O.O=C(OCOC(=O)C1CCCCC1)C1=CCNCC1,600 min,1.8 min,8.4 min,,,,,,,
COC(=O)C1=CCNCC1.Cl,,,,17.9 days,,,,,,
CC(=O)OCOC(=O)C1=CCNCC1.O=C(O)/C=C/C(=O)O,654 min,36 min,72 min,,5 mg/kg,>80 mg/kg,40 mg/kg,,,
Br.CCCCOC(=O)C1=CCNCC1,,,,25 days,40 mg/kg,40 mg/kg,>160 mg/kg,,,
CCCCCC(=O)OCOC(=O)C1=CCNCC1.O=C(O)/C=C/C(=O)O,780 min,3.6 min,19.2 min,,,,,,,
CCC(=O)OCOC(=O)C1=CCNCC1.O=C(O)/C=C/C(=O)O,,,,,>80 mg/kg,>80 mg/kg,40 mg/kg,666 min,10.2 min,32.4 min
